Data from ChEMBL document CHEMBL1126655, “Synthesis and antiviral activity of novel isonucleoside analogs” (J Med Chem, 1993).

What was measured:
Human betaherpesvirus 5 = assay: Antiviral activity against Human cytomegalovirus (AD169 strain); format: functional; conditions: read-out: ID50 (the source's name)
Outline: (§1)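 WI-38 monolayers were infected, with virus adsorbed for 1–2 h. They were then overlaid with EMEM maintenance medium (1% carboxymethyl cellulose, 2.5% FBS) containing duplicate drug dilutions. Monolayers were stained after 4–6 days at 37 °C. ID50 was taken as the concentration giving 50% plaque reduction versus virus controls. Titrations were done in duplicate.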

Human alphaherpesvirus 1 [1] = assay: Antiviral activity against Herpes simplex virus-1 (Schooler strain); format: functional; conditions: read-out: ID50 (the source's name); outline: as §1
Human alphaherpesvirus 3 = assay: Antiviral activity against Varicella zoster virus (Ellen strain); format: functional; conditions: read-out: ID50 (the source's name); outline: as §1
Human alphaherpesvirus 1 [2] = assay: Antiviral activity against Herpes simplex virus-1 (Schooler); format: functional; conditions: read-out: ID50 (the source's name); outline: as §1
Human alphaherpesvirus 2 = assay: Antiviral activity against Herpes simplex virus-2 (thymidine kinase deficient strains isolated as BVaraU resistant mutants of HSV-1 (KOS)); format: functional; conditions: read-out: ID50 (the source's name)
[3] = Antiviral activity against Herpes simplex virus-1 (KOS strain); format: functional; conditions: Human alphaherpesvirus 1; read-out: ID50 (the source's name); outline: as §1
Human alphaherpesvirus 1 [4] = assay: Antiviral activity against Herpes simplex virus-1 (thymidine kinase deficient strains isolated as BVaraU resistant mutants of HSV-1 (KOS)); format: functional; conditions: read-out: ID50 (the source's name); outline: as §1
Mus musculus [5] = assay: Protective dose against Herpes simplex virus type type -1 infection in mice at 200 mg/kg; format: functional; conditions: read-out: PD50
Outline: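 Female Swiss-Webster mice (20–23 g), 10 per group, infected intraperitoneally with 10^3 PFU HSV-1 strain Schooler (Vero freeze-thaw extract) in 0.3% BSA-PBS. Subcutaneous dosing in PBS twice daily from 1 h postinfection for 5 days, 12.5–200 mg/kg/day. Survival scored over 21 days; PD50 from survival by probit analysis.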

Mus musculus [6] = assay: Protective dose against Herpes simplex virus type type -2 infection in mice at 200 mg/kg; format: functional; conditions: read-out: PD50
Outline: (§2)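 Female Swiss-Webster mice (20–23 g), 10 per group, infected intraperitoneally with 10^6 PFU HSV-2 strain Curtis (Vero freeze-thaw extract) in 0.3% BSA-PBS. Drug given subcutaneously in PBS twice daily from 1 h postinfection for 5 days, doses 12.5–200 mg/kg/day. Survival followed 21 days; PD50 by probit analysis; mean day of death by Student's t-test versus placebo.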

WI-38 [7] = assay: Tested for growth inhibition againstWI-38 cells; format: functional; conditions: Homo sapiens, read-out: ID50 (the source's name)
Outline: (§3)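 WI-38 cells seeded at 1.2 × 10^6 per well, incubated overnight at 37 °C, then refed with growth medium (EMEM, 10% FBS) holding serial drug dilutions or none, for 3 more days at 37 °C. Quadruplicate cultures per concentration trypsinized and counted daily for viable cells by trypan blue exclusion.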

Vaccinia virus = assay: Antiviral activity against vaccinia virus (CL strain); format: functional; conditions: Orthopoxvirus vaccinia; read-out: ID50 (the source's name)
Mus musculus [8] = assay: Number of survivors against Herpes simplex virus type-1 infection in mice at 100 mg/kg/day out of total 10 tested; format: functional
Outline: (§4)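 Female Swiss-Webster mice (20–23 g, 10 per group) were infected ip with 10^3 PFU HSV-1 Schooler in 0.3% BSA-PBS. Drug was given sc twice daily in PBS, starting 1 h postinfection, for 5 days. Survival was followed for 21 days. Mean day of death of dead animals was compared with placebo-treated infected controls by Student's t-test.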

Mus musculus [9] = assay: Number of survivors against Herpes simplex virus type-1 infection in mice at 150 mg/kg/day out of total 10 tested; format: ADME, organism-based; conditions: in vivo; outline: as §4
Mus musculus [10] = assay: Number of survivors against Herpes simplex virus type-1 infection in mice at 200 mg/kg/day out of total 10 tested; format: functional; outline: as §4
Mus musculus [11] = assay: Number of survivors against Herpes simplex virus type-1 infection in mice at 25 mg/kg/day out of total 10 tested; format: functional; outline: as §4
Mus musculus [12] = assay: Number of survivors against Herpes simplex virus type-2 infection in mice at 100 mg/kg/day out of total 10 tested; format: functional
Outline: (§5)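 Female Swiss-Webster mice (20–23 g, 10 per group) were infected ip with 10^6 PFU HSV-2 Curtis in 0.3% BSA-PBS. Dosing was sc twice daily in PBS from 1 h postinfection for 5 days. Survival was recorded over 21 days. Mean day of death was computed for dead mice and compared with placebo-treated infected controls by Student's t-test.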

Mus musculus [13] = assay: Number of survivors against Herpes simplex virus type-2 infection in mice at 12.5 mg/kg/day out of total 10 tested; format: functional; outline: as §5
Mus musculus [14] = assay: Number of survivors against Herpes simplex virus type-2 infection in mice at 200 mg/kg/day out of total 10 tested; format: functional; outline: as §5
Mus musculus [15] = assay: Number of survivors against Herpes simplex virus type-2 infection in mice at 25 mg/kg/day out of total 10 tested; format: functional; outline: as §2
Mus musculus [16] = assay: Day of death in lethal test against herpes simplex virus type-1 at 100 mg/kg/day; format: ADME, organism-based; conditions: in vivo; outline: as §4
Mus musculus [17] = assay: Day of death in lethal test against herpes simplex virus type-1 at 12.5 mg/kg/day; format: ADME, organism-based; conditions: in vivo; outline: as §4
Mus musculus [18] = assay: Day of death in lethal test against herpes simplex virus type-1 at 150 mg/kg/day; format: functional; outline: as §4
Mus musculus [19] = assay: Day of death in lethal test against herpes simplex virus type-1 at 50 mg/kg/day; format: ADME, organism-based; conditions: in vivo; outline: as §4
Mus musculus [20] = assay: Day of death in lethal test against herpes simplex virus type-2 at 100 mg/kg/day; format: ADME, organism-based; conditions: in vivo; outline: as §5
Mus musculus [21] = assay: Day of death in lethal test against herpes simplex virus type-2 at 12.5 mg/kg/day; format: ADME, organism-based; conditions: in vivo; outline: as §5
Mus musculus [22] = assay: Day of death in lethal test against herpes simplex virus type-2 at 25 mg/kg/day; format: ADME, organism-based; conditions: in vivo; outline: as §5
Mus musculus [23] = assay: Day of death in lethal test against herpes simplex virus type-2 at 50 mg/kg/day; format: ADME, organism-based; conditions: in vivo; outline: as §5
Mus musculus [24] = assay: Day of death in lethal test against herpes simplex virus type-1 at 25 mg/kg/day; format: ADME, organism-based; conditions: in vivo; outline: as §4
WI-38 [25] = assay: Tested for growth inhibition against WI-38 cells; format: functional; conditions: Homo sapiens, read-out: ID50 (the source's name); outline: as §3

For O=c1[nH]c(=O)n([C@@H]2CO[C@H](CO)[C@H]2CO)cc1I, which IC50 (Human betaherpesvirus 5) is on record?
The IC50 was greater than 270 µM.

And the IC50 (Human alphaherpesvirus 1 [1])?
The IC50 was 140 µM.

And the IC50 (Human alphaherpesvirus 3)?
Its IC50 is 70 µM.

With Nc1nc(O)c2ncn([C@@H]3CO[C@H](CO)[C@H]3CO)c2n1 as the compound, how does the IC50 (Human betaherpesvirus 5) read?
Its IC50 is greater than 360 µM.

And the IC50 (Human alphaherpesvirus 1 [2])?
The IC50 was 18 µM.

And the IC50 (Human alphaherpesvirus 2)?
The IC50 was 180 µM.

What about the IC50 [3] of the same compound?
Its IC50 is 7 µM.

And the IC50 (Human alphaherpesvirus 1 [4])?
The IC50 was 180 µM.

And the ED50 (Mus musculus [5])?
Its ED50 is 84 mg/kg/day.

What about the ED50 (Mus musculus [6]) of the same compound?
The ED50 was 52 mg/kg/day.

What about the IC50 (WI-38 [7]) of the same compound?
The IC50 was greater than 700 µM.

What about the IC50 (Vaccinia virus) of the same compound?
Its IC50 is greater than 360 µM.

What about the IC50 (Human alphaherpesvirus 3) of the same compound?
Its IC50 is 40 µM.

And the No. of survivors (Mus musculus [8])?
The No. of survivors was 6.

What about the No. of survivors (Mus musculus [9]) of the same compound?
The No. of survivors was 7.

And the No. of survivors (Mus musculus [10])?
Its No. of survivors is 9.

What about the No. of survivors (Mus musculus [11]) of the same compound?
The No. of survivors was 2.

And the No. of survivors (Mus musculus [12])?
The No. of survivors was 6.

What about the No. of survivors (Mus musculus [13]) of the same compound?
Its No. of survivors is 0.

And the No. of survivors (Mus musculus [14])?
The No. of survivors was 9.

What about the No. of survivors (Mus musculus [15]) of the same compound?
Its No. of survivors is 6.

And the “Mean day of death” value (Mus musculus [16])?
The value was 14.7.

And the “Mean day of death” value (Mus musculus [17])?
The value was 9.6.

And the “Mean day of death” value (Mus musculus [18])?
The value was 12.3.

What about the “Mean day of death” value (Mus musculus [19]) of the same compound?
Its value is 10.1.

What about the “Mean day of death” value (Mus musculus [20]) of the same compound?
The value was 12.2.

What about the “Mean day of death” value (Mus musculus [21]) of the same compound?
Its value is 10.3.

And the “Mean day of death” value (Mus musculus [22])?
The value was 12.5.

And the “Mean day of death” value (Mus musculus [23])?
Its value is 10.9.

What about the “Mean day of death” value (Mus musculus [24]) of the same compound?
Its value is 9.1.

For Nc1nc(=O)n([C@@H]2CO[C@H](CO)[C@H]2CO)cc1I, which IC50 (Human betaherpesvirus 5) is on record?
The IC50 was greater than 270 µM.

And the IC50 (Human alphaherpesvirus 1 [1])?
The IC50 was 140 µM.

What about the IC50 (Human alphaherpesvirus 3) of the same compound?
Its IC50 is 14 µM.

For Nc1ncnc2c1ncn2[C@@H]1CO[C@H](CO)[C@H]1CO, which IC50 (Human betaherpesvirus 5) is on record?
The IC50 was 4 µM.

What about the IC50 (Human alphaherpesvirus 2) of the same compound?
Its IC50 is 4 µM.

And the IC50 [3]?
The IC50 was 4 µM.

What about the IC50 (Human alphaherpesvirus 1 [1]) of the same compound?
The IC50 was 8 µM.

And the IC50 (Human alphaherpesvirus 1 [4])?
The IC50 was 8 µM.

And the IC50 (WI-38 [25])?
Its IC50 is 90 µM.

And the IC50 (Vaccinia virus)?
The IC50 was 20 µM.

What about the IC50 (Human alphaherpesvirus 3) of the same compound?
Its IC50 is 4 µM.

What does the source list for Cc1cn([C@@H]2CO[C@H](CO)[C@H]2CO)c(=O)[nH]c1=O?
IC50 (Human betaherpesvirus 5): > 400 µM; IC50 [3]: 8 µM; IC50 (Human alphaherpesvirus 1 [1]): 4 µM; IC50 (Human alphaherpesvirus 1 [4]): > 400 µM; IC50 (Human alphaherpesvirus 3): 20 µM
